Source: PubChem BioAssay (several laboratories)
Sampled rows, rich in hits. Any-hit rate of the full collection: about 3%.
Granule exo inh = blocks lytic granule exocytosis; TALL-104 LAMP-1 surface exposure, flow cytometry; cells stimulated with thapsigargin and PMA; inhibition, % at 10 µM; actives 0.66% (n = 360,000);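 active = inhibition above about 55%, limit read from the data; inconclusive = no clear call, values can overlap the other calls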
UBC13 inh = inhibitors of human UBC13 polyubiquitin chain formation. P61088. TR-FRET. inhibition, % at 20 µM. actives 0.47% (n = 330,000). AID 485273; in the data active = inhibition above about 45%, passing the limit was not always enough; inconclusive = no clear call, values can overlap the other calls
Target sequence (P61088 whole entry, looked up): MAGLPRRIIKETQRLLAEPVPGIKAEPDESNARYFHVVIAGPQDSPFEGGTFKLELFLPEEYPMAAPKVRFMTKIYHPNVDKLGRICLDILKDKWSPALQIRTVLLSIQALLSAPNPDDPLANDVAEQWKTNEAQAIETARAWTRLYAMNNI
Apaf-1 inh = human Apaf-1 inhibition. O14727. reconstituted apoptosome caspase-3 activity, DEVD-Rh110 fluorescence. inhibition, % at 20 µM. actives 0.71% (n = 330,000); active = inhibition of at least 40% at 20 µM;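 also: plate controls were DMSO wells for no effect and DEVD-CHO caspase inhibitor wells for full effect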
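Material: reconstituted apoptosome with Apaf-1, cytochrome c, caspase-9, procaspase-3, dATP / Buffer or medium: pH 7.5 Hepes buffer with CHAPS, BSA, DTT / Also added: cytochrome c with DEVD-Rh110 / Schedule: compound with Apaf-1, dATP, procaspase-3 30 min, then 50 min reaction, room temperature / Technique: rhodamine 110 fluorescence at Ex 480/Em 540 nm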
beta cell repl = MIN6 beta-cell proliferation induction; proliferation, % at 10 µM; MIN6 cells proliferation, ATPlite luminescence, 48 h; cells starved in 0.2% serum; 100% = growth in 10% serum; actives 0.29% (n = 330,000); AID 2380;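 active = compounds whose signal lies at least 3.5 SD above the mean of all wells on their plate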;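 also: 0% = DMSO-treated cells in low-serum medium and 100% = 10% serum control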
hiPSC survival = enhancers of human iPSC single-cell survival; AID 602274; actives 0.044% (n = 360,000); hiPSC single-cell survival, ATPlite luminescence; 100% = ROCK inhibitor wells, 0% = DMSO; survival enhancement, % at 20 µM; in the data active = survival enhancement above about 18%;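 also: cells exposed to compounds for 16 hours before the ATP read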
MPTP inh = permeability transition pore inhibition | isolated mouse mitochondria, Ca2+ swelling absorbance, 30 min | inhibition, % at 10 µM | actives 1.4% (n = 360,000) | AID 602449;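 active = inhibition of 50% or more, scaled per plate between neutral and stimulator controls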;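 also: 0% = DMSO wells given calcium and 100% = 1 mM EGTA wells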
Casp3 counter = inhibits human caspase-3 in UBC13 counter-screen | shares compounds with UBC13 inh | Recombinant caspase-3, Caspase-Glo 3/7 luminescence, 60 min | inhibition, % at 20 µM | actives 4% (n = 1,400);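 active = mean inhibition across replicates above about 26%, limit read from the data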;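 also: plate controls were DMSO with caspase-3 for no effect and DMSO wells lacking enzyme for full effect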
Target sequence (P42574 whole entry, looked up): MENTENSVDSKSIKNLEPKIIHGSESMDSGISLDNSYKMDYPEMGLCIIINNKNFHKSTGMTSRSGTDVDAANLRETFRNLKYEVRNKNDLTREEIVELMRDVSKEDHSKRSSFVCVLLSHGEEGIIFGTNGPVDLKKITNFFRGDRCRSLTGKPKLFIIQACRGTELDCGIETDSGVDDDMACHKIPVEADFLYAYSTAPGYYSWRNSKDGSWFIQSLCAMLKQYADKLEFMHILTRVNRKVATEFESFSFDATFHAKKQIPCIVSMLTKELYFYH
UBC13 confirm = confirmation of human UBC13 polyubiquitin inhibitors; shares compounds with UBC13 inh; UBC13 polyubiquitination, TR-FRET, biochemical; inhibition, % at 10 µM; actives 68% (n = 1,400); in the data active = inhibition above about 45%; inconclusive = no clear call, values can overlap the other calls
An asterisk follows results filed as active; ? = inconclusive; nt = no result given.

SMILES	Granule exo inh	UBC13 inh	Apaf-1 inh	beta cell repl	hiPSC survival	MPTP inh	Casp3 counter	UBC13 confirm
O=C(Nc1ccc(C2=NCCN2)cc1)c1ccc(C(=O)Nc2ccc(C3=NCCN3)cc2)c([N+](=O)[O-])c1	0	107*	-18	2	0	0	2	123*
CCCC(=O)N1CCC1(C)C(=O)Nc1cc(OC)c(OC)c(OC)c1 (configuration not stated)	2	nt	nt	nt	0	0	nt	nt
O=C(NC(=S)Nc1ccc(N2CCN(C(=O)c3ccccc3)CC2)cc1)c1cccs1	-5	48*	11	-6	0	-1	0	56*
CC1=Nc2nc(N3CCCCCC3)c(C#N)c3c4c(nc(c23)N1)N(c1ccc2ccccc2c1)C(=O)C4	-4	-8	23	-6	1	4	nt	nt
COc1ccc(-c2sc3ccccc3c2C#Cc2cncn2C)cc1	-23	59*	31	-6	-1	1	-1	44
O=C(CSC1=NS(=O)(=O)c2ccccc21)Nc1ccccc1	15	47*	-14	7	-2	-1	2	18
NC1=NC2OC(CO)C(O)C2O1 (configuration not stated)	4	nt	nt	nt	-2	-1	nt	nt
CCOC(=O)N1CCN(C(=O)c2ccc3c(c2)N(Cc2ccc(F)cc2)CCS3)CC1	6	48*	23	-5	4	1	0	33
CN(c1ccc(OCC(=O)OCC(=O)Nc2ccc(F)cc2)cc1)S(=O)(=O)c1ccc(Cl)cc1	10	1	6	0	3	8	nt	nt
COc1cccc(C2CC(c3ccccc3)Nc3nc(N)nn32)c1 (configuration not stated)	0	1	1	-3	-2	-2	nt	nt
O=C(NCc1ccc(F)cc1F)[C@@H]1CCCN1C(=O)[C@@H]1CCCN1	1	nt	nt	nt	1	-2	nt	nt
O=C(NN1C(=O)CSC1=S)C(=O)NN1C(=O)CSC1=S	-1	47*	-20	-2	2	-1	8	29
Oc1ccc(C2=NNC(=NCc3ccc4c(c3)OCO4)SC2)c(O)c1	24	45*	-9	-3	0	1	0	72*
O=C1COc2ccc(C(=O)COc3ccc(Cl)cc3Br)cc2N1	0	1	5	0	0	-1	nt	nt
C#CCOCCOCCOCCNc1nc(N2CCN(C(=O)CCCCCCCCCCNC(=O)[C@@H](CCSC)n3cc(CCO)nn3)CC2)nc(N2CCN(C(=O)CCCCCCCCCCNC(=O)[C@H](CCCN=C(N)N)n3cc(C[C@@H](C)CC)nn3)CC2)n1	-3	128*	62*	-7	5	-12	-5	123*
C#CCOCCOCCOCCNc1nc(N2CCN(C(=O)CCCCCCCCCCNC(=O)[C@@H](CCC(=O)O)n3cc(CCCCCN)nn3)CC2)nc(N2CCN(C(=O)CCCCCCCCCCNC(=O)[C@H](CO)n3cc(CCCSC)nn3)CC2)n1	-6	84*	30	-8	8	-2	-2	40
COc1cc2sc(-c3ccc(S(C)(=O)=O)cc3)c(C(=O)NCCCCO)c2cc1OC	-1	46*	-1	-3	-2	0	3	43
O=C(NNC(=S)NCc1ccccc1)c1ccccc1OC(F)F	-3	1	6	0	3	2	nt	nt
CC(/C=C/c1ccco1)=N/NC(=O)CNc1ccccc1C	1	-9	-4	0	1	0	nt	nt
Cc1sc2ncnc(NCCCO)c2c1C	-3	5	-6	-1	0	0	nt	nt
Cn1[nH]cc(C=NC(N)=O)c1=O	4	nt	nt	nt	3	-1	nt	nt
Cc1cccc(C(=O)O)c1NC(=O)Cc1cccc2ccccc12	7	4	-5	1	1	0	nt	nt
C[C@]12CCC3C(CC[C@H]4CCCC[C@]34C)C1CC[C@@]2(O)CNCCO (some centres not stated)	23	64*	28	-7	-1	-1	-2	33
N#CC1(NC(=O)COc2ccc(S(=O)(=O)N3CCCC3)cc2[N+](=O)[O-])CCCCC1	17	3	9	-5	1	-3	nt	nt
CCC1=C(CC2NCCc3ccccc32)CC2c3cc(OC)c(OC)cc3CCN2C1 (configuration not stated)	1	nt	nt	nt	-1	-1	nt	nt
SMILES	Granule exo inh	UBC13 inh	Apaf-1 inh	beta cell repl	hiPSC survival	MPTP inh	Casp3 counter	UBC13 confirm
CNC(=O)c1ccsc1NC(=O)C1CCCN1S(=O)(=O)c1cccs1 (configuration not stated)	1	46*	1	8	2	0	8	79*
O=C(Nc1ccc2nc3ccccc3nc2c1)c1ccc(Br)cc1	2	-2	19	0	0	-1	nt	nt
COc1cc2sc(-c3ccc(S(C)(=O)=O)cc3)c(C(=O)NCc3ccc(C)o3)c2cc1OC	10	46*	4	4	0	0	5	42
CC(C)=CCc1c(-c2ccc(O)cc2O)oc2cc3c(c(O)c2c1=O)C=CC(C)(C)O3	nt	50*	-1	-6	nt	nt	0	2
C#CCOCCOCCOCCNc1nc(N2CCN(C(=O)CCCCCCCCCCNC(=O)[C@@H](CCC(=O)O)n3cc(CCCCCN)nn3)CC2)nc(N2CCN(C(=O)CCCCCCCCCCNC(=O)[C@H](CO)n3cc(CCCCCN)nn3)CC2)n1	3	102*	54*	0	0	-6	-4	74*
CC1(C)C(=O)Nc2ccccc2N1C(=O)COc1ccccc1C#N	-2	-10	5	1	3	0	nt	nt
COc1cccc(C(=O)N2CCC2(C)C(=O)NC(C)C)c1 (configuration not stated)	13	nt	nt	nt	-1	-2	nt	nt
Cc1ccc(NC(=O)CSc2nc3ccccc3c(=O)n2CCCC(=O)NCCCN2CCOCC2)cc1C	42	48*	25	-1	0	-1	-1	55*
CCCc1c(-c2ccc(F)cc2F)ncn1Cc1cccc(-c2ccccc2)c1	35	nt	nt	nt	nt	3	nt	nt
Cn1c2ccc(Cl)cc2c2nc3ccccc3nc21	9	49*	23	8	-3	0	0	7
O=c1c2cc([N+](=O)[O-])ccc2sn1-c1ccccc1	11	nt	nt	nt	-2	9	nt	nt
COc1ccc(/C=N/NC(=O)CSCc2ccc([N+](=O)[O-])cc2)cc1OC	2	79*	6	0	1	0	1	71*
Cc1cc(N2CCN(C)CC2)nc2ccc(NC(=S)N3CCN(c4cccc(Cl)c4)CC3)cc12	8	61*	22	-6	-1	2	0	54*
